Reference: ChEMBL document CHEMBL2062453, “Lead optimization through VLAK protocol: new annelated pyrrolo-pyrimidine derivatives as antitumor agents” (2012)

Experiments:
Assay type in all cases: functional
[1] = test system: NCI-H23; assay: Cytotoxicity against human NCI-H23 cells after 48 hrs by SRB assay; conditions: NCI-H23, 48 h; for TGI: read-out: pTGI (converted)
How it was run: (§1)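 Five-dose screen, 10-fold or ½-log dilutions, compound stock in DMSO. Cells were in RPMI 1640 with 5% FBS and 2 mM glutamine at 5000–40,000 cells/well, preincubated 24 h, 37 °C, 5% CO₂, with a time-zero plate TCA-fixed. After 48 h drug exposure, cells were TCA-fixed and stained with 0.4% SRB, read at 515 nm. GI50, TGI and LC50 were derived from time-zero, control and test absorbances.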

[2] = test system: OVCAR-8; assay: Cytotoxicity against human OVCAR8 cells after 48 hrs by SRB assay; conditions: OVCAR-8, 48 h; for TGI: read-out: pTGI (converted); how it was run: as §1
[3] = test system: ACHN; assay: Cytotoxicity against human ACHN cells after 48 hrs by SRB assay; conditions: for CC50: read-out: pLC50 (the source's name) (converted); for TGI: read-out: pTGI (converted)
How it was run: (§2)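 NCI 60-cell five-dose screen. Cells grown in RPMI 1640 with 5% FBS and 2 mM glutamine, plated at 5000–40,000 cells/well, and preincubated 24 h at 37 °C in 5% CO2. Time-zero plates fixed with TCA. Five serial dilutions of DMSO stock added, then 48 h exposure. TCA fixation, 0.4% SRB staining, absorbance read at 515 nm. GI50 from [(Ti−Tz)/(C−Tz)]×100 = 50.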

[4] = test system: NCI-H322M; assay: Cytotoxicity against human NCI-H322M cells after 48 hrs by SRB assay; conditions: for TGI: read-out: pTGI (converted); how it was run: as §1
[5] = test system: OVCAR-3; assay: Cytotoxicity against human OVCAR3 cells after 48 hrs by SRB assay; conditions: OVCAR-3, 48 h; for TGI: read-out: pTGI (converted); how it was run: as §1
[6] = test system: CAKI-1; assay: Cytotoxicity against human Caki1 cells after 48 hrs by SRB assay; conditions: CAKI-1, 48 h; for TGI: read-out: pTGI (converted); how it was run: as §2
[7] = test system: SF-295; assay: Cytotoxicity against human SF295 cells after 48 hrs by SRB assay; conditions: SF-295, 48 h; for TGI: read-out: pTGI (converted); how it was run: as §1
[8] = test system: UACC-62; assay: Cytotoxicity against human UACC62 cells after 48 hrs by SRB assay; conditions: UACC-62, 48 h; for TGI: read-out: pTGI (converted)
How it was run: (§3)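 NCI 60-panel five-dose screen. Cells in RPMI 1640 with 5% FBS and 2 mM glutamine, plated at 5000–40,000 cells/well and preincubated 24 h at 37 °C under 5% CO2. Five 10-fold or half-log dilutions were added from a DMSO stock for 48 h. Cells were TCA-fixed (SR settled cells: 16% final), SRB-stained and read at 515 nm. GI50 was taken where (Ti−Tz)/(C−Tz)×100 = 50.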

[9] = test system: SF-268; assay: Cytotoxicity against human SF268 cells after 48 hrs by SRB assay; conditions: SF-268, 48 h; for TGI: read-out: pTGI (converted); how it was run: as §1
[10] = test system: MOLT-4; assay: Cytotoxicity against human MOLT4 cells after 48 hrs by SRB assay; conditions: MOLT-4, 48 h; for TGI: read-out: pTGI (converted); how it was run: as §1
[11] = test system: HCT-15; assay: Cytotoxicity against human HCT15 cells after 48 hrs by SRB assay; conditions: HCT-15, 48 h; for TGI: read-out: pTGI (converted); how it was run: as §2
[12] = test system: HOP-92; assay: Cytotoxicity against human HOP92 cells after 48 hrs by SRB assay; conditions: HOP-92, 48 h
How it was run: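 NCI 60-line five-dose screen. Cells are grown in RPMI 1640 with 5% FBS and 2 mM glutamine, plated at 5000–40,000 cells/well, and preincubated 24 h at 37 °C in 5% CO2. Compound is dissolved in DMSO and given at five concentrations (10-fold or ½-log dilutions) for 48 h. Cells are TCA-fixed (HL-60(TB), suspension: 16% final; HOP92, adherent: 10% final), SRB-stained and read at 515 nm. GI50 comes from [(Ti−Tz)/(C−Tz)]×100 = 50.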

[13] = test system: A498; assay: Cytotoxicity against human A498 cells after 48 hrs by SRB assay; conditions: A498, 48 h; for TGI: read-out: pTGI (converted); how it was run: as §2
[14] = test system: HT-29; assay: Cytotoxicity against human HT-29 cells after 48 hrs by SRB assay; conditions: HT-29, 48 h; for TGI: read-out: pTGI (converted); how it was run: as §2
[15] = test system: RPMI-8226; assay: Cytotoxicity against human RPMI8226 cells after 48 hrs by SRB assay; conditions: RPMI-8226, 48 h; for TGI: read-out: pTGI (converted); how it was run: as §1
[16] = test system: SF-539; assay: Cytotoxicity against human SF539 cells after 48 hrs by SRB assay; conditions: SF-539, 48 h; for TGI: read-out: pTGI (converted); how it was run: as §1
[17] = test system: NCI/ADR-RES; assay: Cytotoxicity against human NCI/ADR-RES cells after 48 hrs by SRB assay; conditions: for TGI: read-out: pTGI (converted); how it was run: as §1
[18] = test system: M14; assay: Cytotoxicity against human M14 cells after 48 hrs by SRB assay; conditions: M14, 48 h; for TGI: read-out: pTGI (converted); how it was run: as §2
[19] = test system: CCRF-CEM; assay: Cytotoxicity against human CCRF-CEM cells after 48 hrs by SRB assay; conditions: for TGI: read-out: pTGI (converted); how it was run: as §2
[20] = test system: NCI-H226; assay: Cytotoxicity against human NCI-H226 cells after 48 hrs by SRB assay; conditions: NCI-H226, 48 h; for TGI: read-out: pTGI (converted); how it was run: as §1
[21] = test system: RXF 393; assay: Cytotoxicity against human RXF393 cells after 48 hrs by SRB assay; conditions: RXF 393, 48 h; for TGI: read-out: pTGI (converted); how it was run: as §1
[22] = test system: MDA-MB-231; assay: Cytotoxicity against human MDA-MB-231 cells after 48 hrs by SRB assay; conditions: MDA-MB-231, 48 h; for TGI: read-out: pTGI (converted); how it was run: as §2
[23] = test system: SK-MEL-5; assay: Cytotoxicity against human SK-MEL-5 cells after 48 hrs by SRB assay; conditions: SK-MEL-5, 48 h; for TGI: read-out: pTGI (converted); how it was run: as §1
[24] = test system: SW-620; assay: Cytotoxicity against human SW620 cells after 48 hrs by SRB assay; conditions: SW-620, 48 h; for TGI: read-out: pTGI (converted); how it was run: as §3
[25] = test system: DU-145; assay: Cytotoxicity against human DU145 cells after 48 hrs by SRB assay; conditions: DU-145, 48 h; for TGI: read-out: pTGI (converted); how it was run: as §2

Compound: CSC1=Nc2c(c(C)c(-c3ccccc3)n2CCCN2CCCCC2)C2=NC(=O)CC(C)N12 (configuration not stated)
- GI50 [1]: 2.95 µM
- LC50 [1]: > 100 µM
- TGI [1]: > 100 µM
- GI50 [2]: 3.72 µM
- LC50 [2]: > 100 µM
- TGI [2]: 30.9 µM
- GI50 [3]: 3.02 µM
- CC50 [3]: > 100 µM
- TGI [3]: 22.4 µM
- GI50 [4]: 6.17 µM
- LC50 [4]: > 100 µM
- TGI [4]: 89.1 µM
- GI50 [5]: 2.4 µM
- LC50 [5]: 53.7 µM
- TGI [5]: 8.51 µM
- LC50 [6]: > 100 µM
- TGI [6]: 18.6 µM
- GI50 [7]: 2.57 µM
- LC50 [7]: 69.2 µM
- TGI [7]: 10.2 µM
- GI50 [8]: 2.82 µM
- LC50 [8]: 38 µM
- TGI [8]: 14.1 µM
- GI50 [9]: 3.39 µM
- LC50 [9]: 45.7 µM
- TGI [9]: 14.1 µM
- GI50 [10]: 2 µM
- LC50 [10]: 20.4 µM
- TGI [10]: 5.13 µM
- GI50 [11]: 4.47 µM
- LC50 [11]: > 100 µM
- TGI [11]: 28.2 µM
- LC50 [12]: > 100 µM
- GI50 [13]: 3.16 µM
- LC50 [13]: > 100 µM
- TGI [13]: 9.12 µM
- GI50 [14]: 1.62 µM
- LC50 [14]: > 100 µM
- TGI [14]: 7.24 µM
- GI50 [15]: 0.166 µM
- LC50 [15]: 4.27 µM
- TGI [15]: 1.2 µM
- GI50 [16]: 6.46 µM
- LC50 [16]: > 100 µM
- TGI [16]: 87.1 µM
- GI50 [17]: 17 µM
- LC50 [17]: > 100 µM
- TGI [17]: 74.1 µM
- GI50 [18]: 3.63 µM
- LC50 [18]: 64.6 µM
- TGI [18]: 17.4 µM
- GI50 [19]: 2.69 µM
- LC50 [19]: > 100 µM
- TGI [19]: 12 µM
- GI50 [20]: 3.55 µM
- LC50 [20]: > 100 µM
- TGI [20]: > 100 µM
- GI50 [21]: 1.51 µM
- LC50 [21]: 25.1 µM
- TGI [21]: 4.68 µM
- GI50 [22]: 1.82 µM
- LC50 [22]: > 100 µM
- TGI [22]: 9.55 µM
- GI50 [23]: 2 µM
- LC50 [23]: 14.8 µM
- TGI [23]: 4.9 µM
- GI50 [24]: 2.4 µM
- LC50 [24]: 32.4 µM
- TGI [24]: 10.5 µM
- GI50 [25]: 3.39 µM
- LC50 [25]: > 100 µM
- TGI [25]: 27.5 µM

Compound: CSC1=Nc2c(c(C)c(-c3ccccc3)n2CCCCl)C2=NC(=O)CN12
- GI50 [1]: 8.32 µM
- LC50 [1]: > 100 µM
- TGI [1]: 46.8 µM
- GI50 [2]: 16.2 µM
- LC50 [2]: > 100 µM
- TGI [2]: 72.4 µM
- GI50 [3]: 9.55 µM
- CC50 [3]: > 100 µM
- TGI [3]: 38 µM
- GI50 [4]: 9.77 µM
- LC50 [4]: 58.9 µM
- TGI [4]: 24.5 µM
- GI50 [5]: 8.32 µM
- LC50 [5]: > 100 µM
- TGI [5]: 36.3 µM
- GI50 [6]: 4.57 µM
- LC50 [6]: > 100 µM
- TGI [6]: 28.2 µM
- GI50 [7]: 4.07 µM
- LC50 [7]: > 100 µM
- TGI [7]: 26.9 µM
- GI50 [8]: 2.09 µM
- LC50 [8]: 38 µM
- TGI [8]: 11.5 µM
- GI50 [9]: 8.51 µM
- LC50 [9]: > 100 µM
- TGI [9]: 47.9 µM
- GI50 [10]: 3.89 µM
- LC50 [10]: > 100 µM
- TGI [10]: > 100 µM
- GI50 [11]: 4.07 µM
- LC50 [11]: > 100 µM
- TGI [11]: 21.4 µM
- GI50 [12]: 11.5 µM
- LC50 [12]: > 100 µM
- TGI ([12]; read-out: pTGI (converted)): 37.2 µM
- GI50 [13]: 3.89 µM
- LC50 [13]: 53.7 µM
- TGI [13]: 15.1 µM
- GI50 [14]: 3.89 µM
- LC50 [14]: > 100 µM
- TGI [14]: 19.5 µM
- GI50 [15]: 3.72 µM
- LC50 [15]: > 100 µM
- TGI [15]: 66.1 µM
- GI50 [16]: 3.39 µM
- LC50 [16]: 39.8 µM
- TGI [16]: 14.1 µM
- GI50 [17]: 4.27 µM
- LC50 [17]: > 100 µM
- TGI [17]: > 100 µM
- GI50 [18]: 3.31 µM
- LC50 [18]: > 100 µM
- TGI [18]: 15.1 µM
- GI50 [19]: 5.13 µM
- LC50 [19]: > 100 µM
- TGI [19]: > 100 µM
- GI50 [20]: 11 µM
- LC50 [20]: 81.3 µM
- TGI [20]: 29.5 µM
- GI50 [21]: 11.2 µM
- LC50 [21]: 79.4 µM
- TGI [21]: 29.5 µM
- GI50 [22]: 5.62 µM
- LC50 [22]: 77.6 µM
- TGI [22]: 24 µM
- GI50 [23]: 3.47 µM
- LC50 [23]: 38 µM
- TGI [23]: 14.1 µM
- GI50 [24]: 4.79 µM
- LC50 [24]: > 100 µM
- TGI [24]: 53.7 µM
- GI50 [25]: 11.5 µM
- LC50 [25]: 61.7 µM
- TGI [25]: 26.9 µM
